Results gathered from unrelated publications.
Each line is one published result; the experiments were not run side by side.
Target: SRSF protein kinase 1 (SRPK1, Homo sapiens, UniProt Q96SB4)

`COc1ncccc1-c1cnn2ccc(N3CCN(C(=O)OC(C)C)CC3)nc12` has a remaining binding of 19% (binding; competition with immobilised ligand; 1 µM).
For `COc1cc(Nc2ncc(F)c(Nc3ccc4c(n3)NC(=O)C(C)(C)O4)n2)cc(OC)c1OC`, the inhibition was 87% (binding; 10 µM).
`O=c1[nH]c2ccccc2n1C1CCN(Cc2ccc(-c3[nH]c4cc5ncnc5cc4nc3-c3ccccc3)cc2)CC1` gave a remaining signal of 106% (cell-free assay; 0.5 µM).
For `Cc1nn(C)cc1-c1nc2c(N3CCN(Cc4ccc(Cl)cc4)CC3)c(Cl)cnc2[nH]1`, the remaining binding was 7.8% (binding; competition with immobilised ligand; 1 µM).
For `Cn1cc(-c2cccc(N3CCc4c(sc5c4CC(C)(C)C5)C3=O)c2CO)cc(Nc2ccncn2)c1=O`, the inhibition was 5% (enzyme activity; inhibitor; 1 µM).
The inhibition of `C#Cc1n[nH]c2c(-c3cn([C@@H](C)c4ccccc4)c(=O)[nH]c3=O)cc(F)cc12` is reported as 3.1% (enzyme activity; inhibitor; 0.1 µM).
With `Cn1cc(-c2cc(F)cc(N3CCn4c(cc5c4CCCC5)C3=O)c2CO)cc(Nc2ccc(N3CCN(C4COC4)CC3)cn2)c1=O` the inhibition was 14% (enzyme activity; inhibitor; 0.1 µM).
`CC(C)(C)c1cc(C=C(C#N)C#N)cc(Br)c1O` gave a remaining activity of 101% (enzyme activity; inhibitor; 0.5 µM).
The remaining binding of `Cn1cncc1[C@](O)(COc1ccc(C#N)cc1-c1ccc(OC(F)(F)F)cc1)c1ccc(C#N)cc1` is reported as 70% (cell-free assay; competition with immobilised ligand; 1 µM).
For `C#Cc1n[nH]c2c(-c3cn([C@@H](C)c4ccccn4)c(=O)[nH]c3=O)cc(F)cc12`, the inhibition was 3.3% (enzyme activity; inhibitor; 0.1 µM).
